miR122 inh = miR-122 Renilla sensor signal increase in Huh7, primary screen, miR-122 inhibitor project, cell-based, single point, plate reader | 340,000 compounds, 0.3% hits | Huh7 miR-122 Renilla luciferase sensor, 48 h; neutral wells = 0, positive control = 100 | activation (reporter increase), % at 12.5 µM;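 active = mean replicate activation score at least 90 and every replicate individually at or above 90; inconclusive = only one of the two criteria met; inactive = neither criterion met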;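 note: higher luciferase means less miR-122 activity so hits act as miR-122 inhibitors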
E-selectin induc = E-selectin induction in HUVECs, primary screen, imaging, HUVEC, immunofluorescence imaging, single point | normalized: neutral wells 0, TNF-alpha wells 100 | activation, % at 7.58 µM | 260,000 compounds, 0.37% hits;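 active = mean E-selectin-positive cell signal at least 10% of the positive control, reached in at least 60% of replicates, without over 20% cell loss; inconclusive = no rule given, readout overlaps actives, possibly toxicity-flagged; inactive = the rest, including those meeting only one limit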
Target sequence (P16581 whole entry, looked up): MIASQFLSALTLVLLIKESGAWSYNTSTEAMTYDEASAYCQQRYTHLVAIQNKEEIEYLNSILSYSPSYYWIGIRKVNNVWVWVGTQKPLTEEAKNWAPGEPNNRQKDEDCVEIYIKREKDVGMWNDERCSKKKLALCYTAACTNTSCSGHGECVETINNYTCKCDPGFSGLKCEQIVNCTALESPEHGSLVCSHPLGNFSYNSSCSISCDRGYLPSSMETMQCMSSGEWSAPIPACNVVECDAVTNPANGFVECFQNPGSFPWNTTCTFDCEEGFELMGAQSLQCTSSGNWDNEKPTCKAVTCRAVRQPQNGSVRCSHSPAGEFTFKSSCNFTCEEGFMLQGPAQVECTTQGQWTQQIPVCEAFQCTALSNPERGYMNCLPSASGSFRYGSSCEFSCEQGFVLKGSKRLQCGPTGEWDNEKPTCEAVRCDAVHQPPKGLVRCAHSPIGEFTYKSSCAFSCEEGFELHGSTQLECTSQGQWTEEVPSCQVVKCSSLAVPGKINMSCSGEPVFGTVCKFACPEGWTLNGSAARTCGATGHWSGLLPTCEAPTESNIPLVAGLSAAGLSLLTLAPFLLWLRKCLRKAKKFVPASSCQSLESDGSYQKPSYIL
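Test system – human umbilical vein endothelial cells (HUVEC), E-selectin induction · Input – 3,000 HUVEC seeded per well · Buffer or medium – EGM-2, gelatin · Compound dosing – single-point compound dose · Detection – immunofluorescence imaging · Measure – percent E-selectin-positive cells · Controls – TNF-alpha high, DMSO low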
DENV2 CPE rescue = inhibitors of DENV2 cytopathic effect, primary screen, cell-based, plate reader, single concentration; DENV2-infected cells, cytopathic effect rescue; CPE inhibition, % at 9.99 µM; 350,000 compounds, 1.7% hits; AID 651640, 2012; in the data active = CPE inhibition above about 20%, passing the limit was not always enough; inconclusive = no clear call, values can overlap the other calls; tested in BHK-21 cells;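 note: 0% = median of neutral control wells and 100% = median of positive control wells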
Cneo AK release = Cryptococcus neoformans cell lysis inducers, primary screen, AK release luminescence, single concentration | C. neoformans lysis, adenylate kinase release luminescence, 4 h; normalised: neutral wells 0, clomiphene wells 100 | lysis activity, % at 15 µM | 360,000 compounds, 0.2% hits | AID 651654, 2012;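 active = mean lysis activity across replicates of at least 80%, whatever share of replicates individually reach that level; inactive = mean lysis activity below 80%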
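Material: C. neoformans cells | Amount: Yeast cell density of 5 × 10^6 cells/mL | Medium: Fresh YPD growth medium | Dosing: Single dose | Times: Static 4 h at 37 °C with compound, 1 h detection | Detection: AK luminescence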
rRNA inh HTS = reduced GFP signal of wild-type E. coli, primary screen, bacterial rRNA inhibitor project, GFP/RFP fluorescence, OD600, single point; 350,000 compounds, 1.6% hits; E. coli WT GFP vs humanized-ribosome RFP mutants, 24 h; active compounds read low; DMSO median 0, no signal -100; GFP signal change (wild-type ribosome), % (no concentration beside the values);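 active = significant combined selectivity score with lowered wild-type GFP, culture density cut under 30%, mutant RFP and density less affected; inactive = any of these conditions unmet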
AID977621 = growth inhibition of wild-type GFP E. coli, dose response, H69 mutant RFP, cherry-pick; shares compounds with rRNA inh HTS; activity change, negative = inhibition at 50 µM; 1,900 tested, under 10 active; E. coli wild-type GFP strain growth, fluorescence, 24 h; AID 977621, 2014;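 active = Wild-type ribosome reporter drop at least double the humanized mutant ribosome reporter drop, growth loss under a set limit; inconclusive = no clear call, values can overlap the other calls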;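 note: wild-type GFP and H69 mutant RFP strains grown together 50/50 in each well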
AID977628 = E. coli growth inhibition, wild-type GFP versus h24 humanized RFP strain, dose response, h24 mutant RFP vs wild-type GFP, cherry-pick; 1,900 tested, under 10 active; E. coli WT GFP strain growth, fluorescence, 24 h; shares compounds with rRNA inh HTS; activity change, negative = inhibition at 50 µM;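 active = compound lowering the normal-ribosome reporter at least twice as much as the humanized-ribosome reporter, growth loss under a set limit; inconclusive = no clear call, values can overlap the other calls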;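 note: wild-type GFP and h24 humanized RFP strains co-cultured 1 to 1 per well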
Active calls of the source: *; ! = not confirmed by another sample; [ ] = dose if it differs, or a comment. Most compounds without a hit are left out; they make up all but 3.1% or so of the library.

What do the screens show for `CNC(=O)C[C@@H]1CC[C@@H]2[C@@H](COc3ccc(NS(=O)(=O)c4cccc(F)c4)cc3C(=O)N2C)O1`?
miR122 inh: -4[16.7 µM]; E-selectin induc: 0; DENV2 CPE rescue: inconclusive; Cneo AK release: -5; rRNA inh HTS: 0

Results for O=C(Nc1ccccc1F)N1C[C@@H]2[C@H](c3ccccc31)[C@@H](CO)N2C(=O)Cc1ccccc1 ?
miR122 inh: -20[16.7 µM]; E-selectin induc: 1; DENV2 CPE rescue: -4; Cneo AK release: -1; rRNA inh HTS: -44*; AID977628: inconclusive

How did COc1cccc(CN2CC3(C2)[C@H](c2ccccc2)[C@@H](CO)N3Cc2cccc(OC)c2)c1 do in these assays?
rRNA inh HTS: -6

What do the screens show for `COC(=O)c1ccc(C(=O)Nc2ccc3nc(-c4ccncc4)[nH]c3c2)cc1`?
miR122 inh: -2; E-selectin induc: 0; DENV2 CPE rescue: -4; Cneo AK release: 0; rRNA inh HTS: -28*; AID977621: -3.4; AID977628: -3.2

How did CCC(=O)c1cn(CC(=O)Nc2cccc(C)c2C)c2ccccc12 do in these assays?
miR122 inh: -5; DENV2 CPE rescue: 4; Cneo AK release: -2; rRNA inh HTS: 7

How did Cc1ccsc1C(=O)N1CCCC(C(=O)c2cc(F)ccc2F)C1 (stereo not drawn) do in these assays?
miR122 inh: 1; E-selectin induc: 0; DENV2 CPE rescue: -5; Cneo AK release: -1; rRNA inh HTS: -16*; AID977628: inconclusive

What do the screens show for `COc1ccc(NC(=O)N(C)C[C@@H]2Oc3c(NC(=O)CCCCCC(=O)Nc4ccccc4N)cccc3C(=O)N([C@H](C)CO)C[C@H]2C)cc1`?
E-selectin induc: 0; DENV2 CPE rescue: -11; rRNA inh HTS: -3

How did COc1ccccc1Cc1c(-c2ccc(F)cc2)nc2ccc(Br)cn12 do in these assays?
miR122 inh: 5; E-selectin induc: 0; DENV2 CPE rescue: 0; Cneo AK release: 0; rRNA inh HTS: -24*; AID977621: -13; AID977628: -12

Results for C[C@@H]1CCCCO[C@@H](CN(C)C(=O)CCCN(C)C)[C@@H](C)CN([C@H](C)CO)C(=O)c2cc(NC(=O)Nc3cccc4ccccc34)ccc2O1 ?
miR122 inh: 33[16.7 µM]; E-selectin induc: 0; DENV2 CPE rescue: 14; Cneo AK release: 2; rRNA inh HTS: 3; AID977621: -1.8; AID977628: inconclusive

Results for CCC(=O)N(C)C[C@H]1Oc2cc(C#CCC(C)C)ccc2S(=O)(=O)N([C@@H](C)CO)C[C@H]1C ?
miR122 inh: -10[16.7 µM]; E-selectin induc: 0; DENV2 CPE rescue: 19; Cneo AK release: 2; rRNA inh HTS: -7

How did Cc1cc(NC(=O)CS(=O)(=O)c2cn(Cc3cccc(Br)c3)c3ccccc23)no1 do in these assays?
miR122 inh: 3; E-selectin induc: 0; DENV2 CPE rescue: 12; Cneo AK release: 5; rRNA inh HTS: -21*; AID977621: -15

What do the screens show for `OC[C@@H]1[C@H](c2ccc(-c3ccc(F)cc3)cc2)[C@H]2CN(Cc3ccncc3)CCCCN12`?
miR122 inh: 0[16.7 µM]; E-selectin induc: 1; DENV2 CPE rescue: -5; Cneo AK release: 1; rRNA inh HTS: 0

How did C[C@@H]1CN([C@@H](C)CO)S(=O)(=O)c2ccc(Br)cc2O[C@H]1CN(C)C(=O)c1ccccc1 do in these assays?
miR122 inh: -4; E-selectin induc: 5; DENV2 CPE rescue: 1; Cneo AK release: -3; rRNA inh HTS: -18*!; AID977621: 5.3; AID977628: -5

Results for Cc1ccc(CN2CCSc3ccc(C(=O)NCCCN4CCN(C)CC4)cc32)cc1 ?
E-selectin induc: 6; DENV2 CPE rescue: 0; Cneo AK release: 3; rRNA inh HTS: 0

What do the screens show for `COC(=O)[C@@H](Cc1ccccc1)NC(=O)CC[C@H]1O[C@@H](n2cc(C)c(=O)[nH]c2=O)C[C@@H]1O`?
miR122 inh: -5; E-selectin induc: 0; DENV2 CPE rescue: 14; Cneo AK release: 5; rRNA inh HTS: 5
